PKD1 inh: blocks activity of human protein kinase D1 | Q15139 | actives 0.056% (n = 200,000) | inhibition, % (test concentration not listed) | PKD1 kinase fluorescence polarization assay
ABCG2 block: human ABCG2 inhibition, ABCB1 as counter-screen. Q9UNQ0. IgMXP3 cells, JC-1 efflux, flow cytometry. inhibition, % at 6.6 µM. actives 0.1% (n = 190,000). AID 1325;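 active = inhibition above 80%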;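 also: 0% = DMSO and 100% = nicardipine control wells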
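Test system: IgMXP3 (ABCG2) plus far-red-tagged CCRF-Adr (ABCB1) cells. Reagent: JC-1 dye as substrate. Timing: 10 min exposure at 25 °C with rotation, no wash. Measured by: flow cytometric JC-1 green MFI at 530 nm. Read-out: percent efflux inhibition, scaled nicardipine 100% to DMSO 0%. Control set: nicardipine and DMSO wells.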
L major viab: inhibitors of Leishmania major promastigote growth; Leishmania major promastigotes, resazurin fluorescence viability; actives 9% (n = 200,000); inhibition, % at 10 µM;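 also: promastigotes grown with compound for 44 hours at 28 °C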
ABCB1 block: inhibitors of human ABCB1 transporter, ABCG2 counter-screen. inhibition, % at 6.6 µM. actives 0.067% (n = 190,000). CCRF-Adr cells, JC-1 efflux, flow cytometry. P08183; in the data active = inhibition above about 40%;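 also: 0% = vehicle and 100% = reference inhibitor; higher value means more JC-1 retained so stronger ABCB1 efflux block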
Avidin fluor: avidin bead compound fluorescence profile | Avidin beads, compound fluorescence 488/530 nm, flow cytometry; hits give high values | actives 0.38% (n = 220,000) | fluorescence (KMESF) at 10 µM | AID 1775; in the data active = fluorescence above about 47
GSH fluor: GSH bead compound fluorescence profile. actives 0.25% (n = 190,000). GSH beads flow cytometry, compound fluorescence 488/530 nm; hits give high values. fluorescence (KMESF) at 10 µM. AID 1776; in the data active = fluorescence above about 89;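 also: glutathione beads carrying GST-tagged Bcl family fusion proteins plus one bare bead set; values are compound well signal with DMSO vehicle wells as background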
* = called active by the depositor. This is one part of a sample in which hits are shown more often than they occur. Rule as the data show it, unless noted: active = inhibition above about 50%; inactive = the rest.

How did COC(=O)c1nn2c(C(F)(F)F)cc(-c3ccc(Br)o3)nc2c1Br do in these assays?
PKD1 inh: -1; L major viab: 3

What do the screens show for `O=C(NNc1ccccc1C(F)(F)F)c1sccc1Br`?
Avidin fluor: 6

How did C/C(=N/NC(N)=S)c1ccccc1[N+](=O)[O-] do in these assays?
PKD1 inh: 1; ABCG2 block: 3; L major viab: -1; ABCB1 block: 1; Avidin fluor: 38; GSH fluor: 19

How did Cc1c(CCO)c(=O)[nH]n1C(=O)c1ccc(F)cc1 do in these assays?
PKD1 inh: -7; ABCG2 block: 10; L major viab: -3; ABCB1 block: 1; Avidin fluor: 11; GSH fluor: 14

How did OC(CNCC(c1ccc(Cl)cc1Cl)c1c[nH]c2ccccc12)c1ccccc1 (configuration not stated) do in these assays?
PKD1 inh: 6; ABCG2 block: 0; L major viab: 100*; ABCB1 block: 0; Avidin fluor: 23; GSH fluor: 7

Results for O=C(OCCNc1nc(-c2ccccc2)nc2ccccc12)c1cccnc1 ?
PKD1 inh: 2; ABCG2 block: 2; L major viab: 57*; ABCB1 block: 0; Avidin fluor: 10; GSH fluor: 22

How did N#Cc1c(NCCN)nc(-c2ccccc2)c2c1CCCC2 do in these assays?
PKD1 inh: 2; ABCG2 block: -4; L major viab: 85*; ABCB1 block: -5; Avidin fluor: 10; GSH fluor: 12

How did CC(=O)NCCCc1nc2ccccc2n1Cc1ccccc1F do in these assays?
Avidin fluor: 8

How did CCCCOCP(=O)(CC)COCCCC do in these assays?
PKD1 inh: -2; ABCG2 block: 0; L major viab: -5; ABCB1 block: 7; Avidin fluor: 17; GSH fluor: 35

What do the screens show for `CN1c2ccccc2Oc2nnc(Cl)cc21`?
PKD1 inh: 1; ABCG2 block: 2; L major viab: 15; ABCB1 block: 0; Avidin fluor: 6; GSH fluor: 27

What do the screens show for `CCC(c1nnnn1CCOC)N1CCN(Cc2ccccc2)CC1` (configuration not stated)?
PKD1 inh: 0; ABCG2 block: 0; L major viab: -6; ABCB1 block: 0; Avidin fluor: 17; GSH fluor: 24

How did COc1ccc([N+](=O)[O-])cc1NC(=O)COC(=O)c1ccccc1O do in these assays?
Avidin fluor: 6

Results for COc1ccc(-c2nnc(SCc3nc4ccccc4c(=O)[nH]3)o2)cc1 ?
Avidin fluor: 7

Results for C=CCN1C(=O)C2(NC(=O)c3ccccc3N2)c2ccccc21 (configuration not stated) ?
PKD1 inh: -5; ABCG2 block: 3; L major viab: -3; ABCB1 block: 0; Avidin fluor: 164*; GSH fluor: 22

Results for CC(C)(C)NC(=O)CSc1nc2ccccc2n1-c1ccccc1 ?
PKD1 inh: -3; ABCG2 block: 6; L major viab: 15; ABCB1 block: 2; Avidin fluor: 6; GSH fluor: 11

What do the screens show for `S=C(Nc1ccc(Cl)cc1)NC1CCN(Cc2ccccc2)CC1`?
PKD1 inh: 4; ABCG2 block: 0; L major viab: 99*; ABCB1 block: 0; Avidin fluor: 11; GSH fluor: 12

How did Cc1cc(C(=O)NNS(=O)(=O)c2ccc(C(C)(C)C)cc2)nn1C(C)(C)C do in these assays?
Avidin fluor: 20

Results for C/C(=N\NC(=O)CC#N)C1COc2ccccc2O1 (configuration not stated) ?
PKD1 inh: 3; ABCG2 block: 0; L major viab: -6; ABCB1 block: 0; Avidin fluor: 12; GSH fluor: 10

From PubChem BioAssay
